Most compounds without a hit are left out; they make up all but 3.5% or so of the library.
RGS4 inh: inhibitors of human RGS4 | P49798 | HEK293 M3R/RGS4 inducible, Fluo-4 calcium flux; hits give high values; triggered by carbachol at its EC20 | B-score at 10 µM | actives 0.45% (n = 310,000) | AID 463165;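 active = B-score, a plate-corrected calcium signal, over three deviations above library mean, with baseline fluorescence within five deviations of library mean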;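 note: RGS4 expression induced by doxycycline in cells with stable M3 receptor; B-score is computed from the integrated fluorescence ratio over baseline after carbachol; higher B-score means a larger calcium signal and so more RGS4 inhibition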
Target sequence (P49798 whole entry, looked up): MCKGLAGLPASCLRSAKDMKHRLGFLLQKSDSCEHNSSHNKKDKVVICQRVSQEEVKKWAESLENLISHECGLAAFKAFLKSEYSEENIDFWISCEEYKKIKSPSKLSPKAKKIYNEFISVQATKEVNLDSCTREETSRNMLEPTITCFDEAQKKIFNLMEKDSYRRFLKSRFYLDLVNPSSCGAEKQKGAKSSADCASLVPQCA
MrgX1 allo act: human MrgX1 positive allosteric modulation, primary screen; Q96LB2; MrgX1-HEK293, Fluo-4 calcium flux, FDSS; hits give high values; B-score at 10 µM; actives 0.63% (n = 310,000);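 active = plate-corrected calcium response at least 3 library SD above typical, normal starting fluorescence, not activating the receptor alone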;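 note: compound read alongside a low EC10 to EC30 dose of BAM8-22 agonist; peak minus trough fluorescence over baseline measured at the second addition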
MrgX1 agonist: activates human MrgX1 receptor signaling | actives 0.44% (n = 310,000) | AID 588627 | B-score at 10 µM | MrgX1-HEK293 cells, Fluo-4 calcium fluorescence, agonist mode; hits give high values;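 active = calcium response B-score plate-corrected fluorescence ratio at least 3 library SD, with starting fluorescence B-score inside 5 SD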
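Test system: HEK293 cells stably expressing human MrgX1 receptor; amount: 15,000 cells per well; doses: compound delivered in addition one of three; times: overnight plating before 1 h dye loading; detection: Fluo-4 NW calcium-flux fluorescence, kinetic read; read-out basis: B-scored fluorescence response ratio; controls: positive and negative controls per plate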
RGS4 act: RGS4 potentiation or activation. AID 463111. B-score at 10 µM. HEK293 M3R/inducible RGS4, carbachol calcium flux Fluo4; hits give low values. actives 0.92% (n = 310,000);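 active = B-score of the integrated calcium signal more than 4 SD below the library mean, with starting fluorescence not abnormally high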;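 note: negative B-score means reduced calcium response which marks RGS4 activation or potentiation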
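Reagent: ECmax carbachol challenge; Test system: M3R-expressing HEK293 line, RGS4 induced by doxycycline; Schedule: overnight RGS4 induction, 30 min dye load 37 °C, 20 min compound RT; Detection: calcium dye Fluo4 fluorescence; Read-out: Agonist-evoked peak-minus-minimum fluorescence over baseline, integrated ratio, B score.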
MrgX1 antagonist: antagonists of human MrgX1 receptor. MRGX1-HEK293 calcium flux, Fluo-4, BAM8-22 antagonism; hits give low values. B-score at 10 µM. actives 1.3% (n = 310,000). AID 588676;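 active = calcium-response B-score plate-corrected more than 3 library SD below zero, starting fluorescence within 5 deviations, no agonist response on first addition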;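 note: peak minus trough fluorescence over baseline after final BAM8-22 challenge near maximal dose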
* = called active by the depositor; i = inactive; nt = no result shown.

SMILES | RGS4 inh | MrgX1 allo act | MrgX1 agonist | RGS4 act | MrgX1 antagonist
CCN1CCN(Cc2ccc(NC(=O)c3ccc(C)c(/C=C/c4cnc(Nc5cc(N6CCNCC6)nc(C)n5)cn4)c3)cc2C(F)(F)F)CC1 | i | i | 27* | i | i
O=[N+]([O-])c1ccc(N2CCC(=NOCc3ccc(Cl)cc3)CC2)cc1 | i | i | i | -8.2* | i
COc1cc(NC(=O)Cc2cccs2)cc(OC)c1 | i | i | i | i | i
O=C(ON=C1CCN(S(=O)(=O)c2ccccc2)CC1)c1ccc(F)cc1 | i | i | i | i | -6.1*
Oc1cccc(C(Nc2nccs2)c2ccc3cccnc3c2O)c1 (stereo unspecified) | i | i | i | -7* | i
NS(=O)(=O)c1ccc(CCNCc2ccccc2OCc2ccc(Cl)cc2)cc1 | i | i | i | i | -7.2*
COc1ccc(-c2csc3ncnc(N4CCN(c5ccccc5[N+](=O)[O-])CC4)c23)cc1 | i | i | i | -7.3* | i
COc1ccc(Cc2nnc(SCC(=O)Nc3ccccc3C)n(N)c2=O)cc1 | i | i | i | i | i
Cc1ccc2oc(=O)c3cc(C(=O)Nc4cc(-c5cccc(F)c5)no4)sc3c2c1 | i | i | i | i | i
Cc1c(Br)c([N+](=O)[O-])nn1CC(=O)N1CCc2ccccc2C1 | i | i | i | i | i
Cn1c(=O)n(CCc2ccccc2)c(=O)c2c1nc1n2CCCN1CCc1ccccc1 | i | i | i | -7.7* | i
CN(Cc1ccccc1F)c1nc(-c2cccnc2)nc2ccccc12 | i | i | i | -14* | i
CCN(CC)c1ccc2cc(C(=O)NCc3ccc(F)cc3)c(=N)oc2c1 | i | i | 37* | i | i
CN(C(=O)CCN1C(=O)S/C(=C\c2ccccc2)C1=O)C1CCS(=O)(=O)C1 (stereo unspecified) | i | i | i | i | i
Cc1ccc(N=C2SC(C(=O)Nc3ccc(OC(F)(F)F)cc3)C(N)=C2C(=O)Nc2c(C)cc(C)cc2C)cc1 (stereo unspecified) | nt | 10* | i | nt | i
N#C/C(=C\c1ccc(O)c(O)c1)S(=O)(=O)c1ccccc1 | i | 14* | i | i | i
O=C(Nc1cc(Cl)ccn1)C1(c2ccccc2)CC1(Cl)Cl (stereo unspecified) | i | i | i | i | i
N=c1c2c(-c3ccccc3)c(-c3ccccc3)n(Cc3ccco3)c2ncn1Cc1ccco1 | i | i | i | -7* | -8.1*
CCSCc1nnc(SCC(=O)Nc2ccc(F)cc2)n1CC | i | i | i | i | i
COc1cccc(-c2nnc(SCC(=O)Nc3cc(C)ccc3OC)n2N)c1 | i | i | i | i | i
CC(C)N(C(=S)Nc1cccc(C(F)(F)F)c1)C(C)c1ccccn1 (stereo unspecified) | i | i | i | i | -9.5*
Cc1cc(C)c2sc(N(CCCN(C)C)C(=O)c3ccc(S(=O)(=O)N(C)C4CCCCC4)cc3)nc2c1 | i | i | i | -8* | i
Cc1cc(/C=C2/C(=N)N3C(=NC2=O)SN=C3S(C)(=O)=O)c(C)n1-c1ccc(F)cc1 | i | 18* | i | i | i
N#Cc1ccc(C(=O)NCC(c2ccco2)N2CCCC2)cc1 (stereo unspecified) | i | i | i | i | i
CCN(CC(=O)Nc1ccccc1C(F)(F)F)C(=O)CCOc1ccc(C)cc1 | i | i | i | i | i
SMILES | RGS4 inh | MrgX1 allo act | MrgX1 agonist | RGS4 act | MrgX1 antagonist
CC(C)NC[C@@H](O)c1ccc(O)c(O)c1 | i | i | 32* | i | i
CCN(Cc1ccccc1)S(=O)(=O)c1ccc(C(=O)N(CCCN(C)C)c2nc3cc4c(cc3s2)OCO4)cc1 | i | i | i | -7.5* | i
CC1CC(C)CN(S(=O)(=O)c2ccc3c(c2)CC(C)N3C(=O)C2CC2)C1 (stereo unspecified) | i | i | i | i | i
Nc1cc(C(=O)O)c(N)c2c1C(=O)c1ccccc1C2=O | i | i | i | i | -5.7*
O=C(COC(=O)c1cc([N+](=O)[O-])ccc1N1CCOCC1)Nc1ccc(Cl)cc1 | i | i | i | i | -8.3*
Nc1ncc(-c2ccccc2)c(-c2ccc(O)cc2O)n1 | i | i | i | i | i
CCOC(=O)c1[nH]c2ccc(Br)cc2c1NC(=O)CCN1CCCC(C)C1 (stereo unspecified) | i | i | i | -8.6* | i
